Diaph inh CS: diaphorase inhibition or chemical oxidation counter-screen; diaphorase resazurin-to-resorufin fluorescence, NADH, 16 min; bacterial (C. kluyveri) enzyme, not human; inhibition, % at 20 µM; 0.69% of 190,000 active; AID 1217;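 active = primary screen inhibition at 20 µM above a set limit, cut at about 50% in these data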;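 also: plate controls were DMSO with full reaction for no effect and wells lacking NADH for full effect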
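System: Bacterial diaphorase enzyme (C. kluyveri) | Incubation: 16-min room-temperature incubation before reading | Benchmarks: No-NADH positive control and DMSO neutral control | Measured by: Resorufin fluorescence 544/590 nm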
PMI act satM6P: increases human PMI activity with near-saturating mannose 6-phosphate | P34949 | coupled PMI enzyme assay, resazurin fluorescence, 20 min; stronger effect = higher value; 1 = untreated enzyme, 0 = substrate-free blank | activation factor at 20 µM | 0.34% of 190,000 active | AID 1216;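 active = activation factor of 2 or more at 20 µM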
Target sequence (P34949 whole entry, looked up): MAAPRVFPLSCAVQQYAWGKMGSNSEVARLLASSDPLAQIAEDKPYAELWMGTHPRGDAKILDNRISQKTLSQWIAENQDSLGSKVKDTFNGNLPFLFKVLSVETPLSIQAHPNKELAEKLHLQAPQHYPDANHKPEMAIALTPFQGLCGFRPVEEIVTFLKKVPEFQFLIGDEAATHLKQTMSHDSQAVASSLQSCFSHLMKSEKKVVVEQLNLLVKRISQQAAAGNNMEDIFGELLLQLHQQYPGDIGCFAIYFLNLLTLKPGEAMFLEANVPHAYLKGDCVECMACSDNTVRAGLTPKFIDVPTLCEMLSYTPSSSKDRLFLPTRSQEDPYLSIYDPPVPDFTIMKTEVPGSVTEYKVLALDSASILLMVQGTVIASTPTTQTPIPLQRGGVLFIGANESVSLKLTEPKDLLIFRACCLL
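Material: human phosphomannose isomerase with PGI, G6PDH, diaphorase coupling enzymes. Quantity: 15 ng/mL PMI. Medium: HEPES pH 7.4 buffer with MgCl2 and Tween-20. Reagent: Near-saturating mannose-6-phosphate, 1.0 mM. Compound: 20 µM single dose. Times: enzyme reaction with compound 20 min at room temperature. Detection: resorufin fluorescence at Ex 544/Em 590 nm.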
Diaph act CS: diaphorase activation or chemical reduction counter-screen. activation factor at 20 µM. AID 1229. 0.005% of 190,000 active. Diaphorase/resazurin coupled assay, resorufin fluorescence, 16 min; stronger effect = higher value; 1 = vehicle wells, 0 = NADH-free wells;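 active = diaphorase activity raised at least twofold by the compound at 20 µM; inactive = activation factor below 2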
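Assay system: Purified diaphorase enzyme from Clostridium kluyveri | Amount: Enzyme 0.07 U/mL final | Dosing: Compound 20 µM once, DMSO 1% | Timing: 16 min reaction at room temperature | Detection: Fluorescence, excitation 544 nm and emission 590 nm | Evaluation: Higher resorufin formation from activation or reduction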
Tb hexokinase: blocks Trypanosoma brucei hexokinase 1 activity; recombinant TbHK1, G6PDH-coupled NADH A340; inhibition, % at 10 µM; 0.11% of 220,000 active; AID 1430;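 active = inhibition of 50% or more in the single-dose primary screen; inactive = inhibition below 50%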
PMI act: activators of human phosphomannose isomerase; P34949; purified human PMI, coupled resazurin fluorescence, 20 min; stronger effect = higher value; 1 = vehicle control, 0 substrate-free wells; activation factor at 20 µM; 0.005% of 190,000 active; AID 1214;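 active = activation factor of 2 or more at 20 µM, relative to plate controls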
G6PDH counter-1: inhibits Leuconostoc G6PDH, flagging false hits in G6PDH-based assays; Purified L. mesenteroides G6PDH, diaphorase/resazurin coupled fluorescence, 45 min; inhibition, % at 5 µM; 0.12% of 200,000 active; AID 1020; in the data active = inhibition above about 50%
G6PDH counter-2: counter-screen for TbHK1 inhibitors: Leuconostoc G6PDH inhibition | purified G6PDH, NADH absorbance, 1 h | inhibition, % at 10 µM | 7% of 210 active | shares compounds with Tb hexokinase;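 active = at least 50% inhibition in the glucose-6-phosphate dehydrogenase coupled counterscreen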
TbHK1 confirm: confirmation of Trypanosoma brucei hexokinase 1 inhibitors; shares compounds with Tb hexokinase; recombinant TbHK1, G6PDH-coupled NADH A340 absorbance; inhibition, % at 10 µM; 10% of 210 active;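 active = inhibition of at least 50% in both of the two screening runs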;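 also: 0% and 100% set by the maximum and minimum signal control wells on each plate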
Active calls of the source: *. This is a sample that favours compounds with a hit; in the whole collection about 1.1% have one here.

How did O=c1[nH]c(=O)n(CCC2=CCCCC2)c(O)c1C=NCc1cccnc1 do in these assays?
Diaph inh CS: 4.2; PMI act satM6P: 0.9; Diaph act CS: 1; Tb hexokinase: 56.1*; PMI act: 1; G6PDH counter-1: 27.3; G6PDH counter-2: -8.9; TbHK1 confirm: -6.0

What do the screens show for `COc1cccc(-n2c(/C=C/c3ccc(O)c(O)c3)nc3ccccc3c2=O)c1`?
Diaph inh CS: 69.1*; PMI act satM6P: 0.9; Diaph act CS: 0.3; Tb hexokinase: -29.0; PMI act: 0.4; G6PDH counter-1: 26.1

Results for NP(=O)(Oc1ccccc1Cl)Oc1ccccc1Cl ?
Diaph inh CS: 18.0; PMI act satM6P: 0.9; Diaph act CS: 0.8; Tb hexokinase: 2.9; PMI act: 1; G6PDH counter-1: -2.6

Results for CN1CCN(c2nc3ccccc3o2)CC1 ?
Tb hexokinase: -8.1

How did CSc1nc(N2CCN(C)CC2)c2ccccc2n1 do in these assays?
Diaph inh CS: 56.8*; PMI act satM6P: 0.9; Diaph act CS: 0.4; Tb hexokinase: -15.0; PMI act: 0.9; G6PDH counter-1: 6.7

What do the screens show for `Cc1ccc(/C=C2/C(=O)NC(=O)N(CCc3ccc(F)cc3)C2=O)o1`?
Diaph inh CS: 11.4; PMI act satM6P: 1.1; Diaph act CS: 0.9; Tb hexokinase: 2.9; PMI act: 1; G6PDH counter-1: 9.1

How did CC(=O)NC(Cc1ccc(N(CCCl)CCCl)cc1)C(=O)NC(CC(C)C)C(=O)O (stereo unspecified) do in these assays?
Diaph inh CS: 1.6; PMI act satM6P: 2*; Diaph act CS: 1; Tb hexokinase: -3.7; PMI act: 1.7; G6PDH counter-1: 9.5

What do the screens show for `Cc1cc(C)c(Cn2c(C(=O)O)c(C=O)c3ccccc32)c(C)c1`?
Diaph inh CS: -10.5; PMI act satM6P: 1.2; Diaph act CS: 1.1; Tb hexokinase: 4.5; PMI act: 1.4; G6PDH counter-1: 10.5

What do the screens show for `O=C1NC(=O)N(CCc2ccc(F)cc2)C(=O)/C1=C/c1ccco1`?
Diaph inh CS: 8.8; PMI act satM6P: 2*; Diaph act CS: 0.9; Tb hexokinase: 14.2; PMI act: 1.6; G6PDH counter-1: 16.5

What do the screens show for `COc1cc(CN2CCCC(C(=O)c3sccc3C)C2)cc(OC)c1O` (stereo unspecified)?
Diaph inh CS: 25.2; PMI act satM6P: 0.3; Diaph act CS: 0.7; Tb hexokinase: -1.4; PMI act: 0.7; G6PDH counter-1: 56.8*

What do the screens show for `O=C1NS(=O)c2cc([N+](=O)[O-])cc([N+](=O)[O-])c21` (stereo unspecified)?
Diaph inh CS: 5.1; PMI act satM6P: 2*; Diaph act CS: 0.9; Tb hexokinase: -2.2; PMI act: 1.6; G6PDH counter-1: 12.6

What do the screens show for `CSC(=Nc1ccccc1)c1c(O)n(C)c(=O)n(C)c1=O`?
Diaph inh CS: 10.4; PMI act satM6P: 2.2*; Diaph act CS: 0.9; Tb hexokinase: 3.8; PMI act: 1.7; G6PDH counter-1: 2.8

What do the screens show for `O=P(O)(O)COc1ccccc1O`?
Diaph inh CS: 2.8; PMI act satM6P: 1; Diaph act CS: 1; Tb hexokinase: 73.4*; PMI act: 0.9; G6PDH counter-1: 5.6; G6PDH counter-2: -8.1; TbHK1 confirm: -0.9

Results for Oc1cc2c(cc1O)[C@H]1c3ccccc3CN[C@@H]1CC2 ?
Diaph inh CS: 64.6*; PMI act satM6P: 0.8; Diaph act CS: 0.4; PMI act: 0.5; G6PDH counter-1: 31.4

Results for O=C1C=Cc2ccccc2C1=O ?
Diaph inh CS: 78.4*; PMI act satM6P: 0.2; Diaph act CS: 0.2; Tb hexokinase: 40.8; PMI act: 0.2; G6PDH counter-1: 61.8*

Results for COc1ccc(/C=C2/C(=O)NC(=S)N(C3CC3)C2=O)cc1CN1C(=O)c2ccccc2C1=O ?
Diaph inh CS: 14.0; PMI act satM6P: 2*; Diaph act CS: 0.9; Tb hexokinase: -4.6; PMI act: 1.6; G6PDH counter-1: -10.1

How did CC1CC(OP(O)(=S)c2ccc(N(C)C)cc2NC(=O)c2cccs2)CC(C)(C)C1 (stereo unspecified) do in these assays?
Diaph inh CS: 18.1; PMI act satM6P: 0.6; Diaph act CS: 0.8; Tb hexokinase: 6.6; PMI act: 0.4; G6PDH counter-1: 1.2
